Each structure is given as a SMILES string. *1 amine or outer side, *2 acyl side, *3 side chain or, on linkers, in order; H or OH if unused. Where a SMILES comes first, the peptide text is derived from it. [ ]: non-standard residue; d: D form. X1 = O=C([C@H](N[*:1])C1c2ccccc2-c2ccccc21)[*:2]; d1Nal = N[C@H](Cc1cccc2ccccc12)C(=O)O; d2Nal = N[C@H](Cc1ccc2ccccc2c1)C(=O)O; dTic = O=C(O)[C@H]1Cc2ccccc2CN1; Orn = NCCC[C@H](N)C(=O)O A value given as a limit tells only on which side of the number the result lay.

Conditions in all cases: defibrinated sheep red blood cells, read-out: TI
Data set [1] in a line: Therapeutic index, ratio of HC50 for defibrinated sheep RBC to MIC50 for colistin-resistant Acinetobacter baumannii 19606R. The procedure, abridged: (§1)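 TI is HC50/MIC50. For HC50, defibrinated sheep erythrocytes were washed in Hank's medium with 20 mM glucose (pH 7.2), held at 2 × 10^7 cells/mL, and incubated 4 h at 37 °C with peptide in triplicate. After centrifugation, hemoglobin release was read at 550 nm.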

The nature of data set [2]: Therapeutic index, ratio of HC50 for defibrinated sheep RBC to MIC50 for Listeria monocytogenes CECT 4032. The method, boiled down: as §1
Data set [3] in a line: Therapeutic index, ratio of HC50 for defibrinated sheep RBC to MIC50 for Staphylococcus aureus CECT 240. The method, boiled down: as §1

Take `CC(C)C[C@@H]1NC(=O)[C@H](CCCN)NC(=O)[C@H](C(C)C)NC(=O)[C@@H]2CCCN2C(=O)[C@@H](C2c3ccccc3-c3ccccc32)NC(=O)[C@H](CC(C)C)NC(=O)[C@H](CCCN)NC(=O)[C@H](C(C)C)NC(=O)[C@@H]2CCCN2C(=O)[C@@H](C2c3ccccc3-c3ccccc32)NC1=O` (cyclo(L[X1]PV[Orn]L[X1]PV[Orn])): the selectivity ratio in data set [1] was over 0.1.
Same read-out and setting: then `CC(C)C[C@@H]1NC(=O)[C@H](CCCN)NC(=O)[C@H](C(C)C)NC(=O)[C@@H]2CCCN2C(=O)[C@@H](Cc2ccc3ccccc3c2)NC(=O)[C@H](CC(C)C)NC(=O)[C@H](CCCN)NC(=O)[C@H](C(C)C)NC(=O)[C@@H]2CCCN2C(=O)[C@@H](Cc2ccc3ccccc3c2)NC1=O` (cyclo(L[d2Nal]PV[Orn]L[d2Nal]PV[Orn])), with over 0.2.
Take `CC(C)C[C@@H]1NC(=O)[C@H](CCCN)NC(=O)[C@H](C(C)C)NC(=O)[C@@H]2CCCN2C(=O)[C@H]2Cc3ccccc3CN2C(=O)[C@H](CC(C)C)NC(=O)[C@H](CCCN)NC(=O)[C@H](C(C)C)NC(=O)[C@@H]2CCCN2C(=O)[C@H]2Cc3ccccc3CN2C1=O` (cyclo(L[dTic]PV[Orn]L[dTic]PV[Orn])): the selectivity ratio is over 6 in data set [2] and over 10.2 in data set [3].
In the case of `CC(C)C[C@@H]1NC(=O)[C@H](CCCN)NC(=O)[C@H](C(C)C)NC(=O)[C@@H]2CCCN2C(=O)[C@@H](Cc2cccc3ccccc23)NC(=O)[C@H](CC(C)C)NC(=O)[C@H](CCCN)NC(=O)[C@H](C(C)C)NC(=O)[C@@H]2CCCN2C(=O)[C@@H](Cc2cccc3ccccc23)NC1=O` (cyclo(L[d1Nal]PV[Orn]L[d1Nal]PV[Orn])), the selectivity ratio in data set [1] is over 0.1.

These data come from ChEMBL document CHEMBL1143367, “Therapeutic index of gramicidin S is strongly modulated by D-phenylalanine analogues at the beta-turn” (J Med Chem, 2009).
